ChEMBL document CHEMBL4689842, “EUbOPEN Chemogenomics Library wave 1” (2021)
Where “and” joins values, the source holds several entries; their conditions need not be identical. Equal entries are not always repeated.

System: U2OS
Assay: Multiplex assay against U2OS
Format: toxicity, cell-based
Details: human
Method in brief: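 Imaging took place on a CQ1 microscope at 37°C and 5% CO2 once compound had been added to live cells stained at seeding with Hoechst33342, BioTracker Green Microtubule Cytoskeleton Dye, MitoTracker Red and Annexin V Alexa Fluor 680. CellPathfinder machine-learning gating classed cells as Hoechst high-intensity objects or normal cells, classed normal cells as having healthy, pyknosed or fragmented nuclei, and classed pyknosed cells as mitotic or apoptotic. Tubulin, mitochondrial-mass and membrane-permeability phenotypes are per cents of the healthy-nucleus cells.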

[1] = 12 h, 1 µM, compound concentration 1 uM, replicate 1
[2] = 12 h, 1 µM, compound concentration 1 uM, replicate 2
[3] = 12 h, 10 µM, compound concentration 10 uM, replicate 1
[4] = 12 h, 10 µM, compound concentration 10 uM, replicate 2
[5] = 24 h, 1 µM, compound concentration 1 uM, replicate 1
[6] = 24 h, 1 µM, compound concentration 1 uM, replicate 2
[7] = 24 h, 10 µM, compound concentration 10 uM, replicate 1
[8] = 24 h, 10 µM, compound concentration 10 uM, replicate 2
[9] = 48 h, 1 µM, compound concentration 1 uM, replicate 1
[10] = 48 h, 1 µM, compound concentration 1 uM, replicate 2
[11] = 48 h, 10 µM, compound concentration 10 uM, replicate 1
[12] = 48 h, 10 µM, compound concentration 10 uM, replicate 2

O=c1cc(N2CCOCC2)oc2c(-c3cccc4c3sc3ccccc34)cccc12
Population Apoptotic (%) [1]: 35% | Population Fragmented Nuclei (%) [1]: 12% | Population Healthy Nuclei (%) [1]: 76% | Population Hoechst High Intensity Objects (%) [1]: 7% | Population Membrane Permeable-Phenotype (%) [1]: 2% | Population Mitochondria Different-Phenotype (%) [1]: 10% | Population Mitotic Cells (%) [1]: 65% | Population Normal (%) [1]: 92% | Population Pyknosed Nuclei (%) [1]: 11% | Population Tubulin-Different-Phenotype (%) [1]: 10% | Total Cell Count [1]: 120 | Population Apoptotic (%) [2]: 100% | Population Fragmented Nuclei (%) [2]: 15% | Population Healthy Nuclei (%) [2]: 77% | Population Hoechst High Intensity Objects (%) [2]: 10% | Population Mitochondria Different-Phenotype (%) [2]: 6% | Population Mitotic Cells (%) [2]: 0% | Population Normal (%) [2]: 90% | Population Pyknosed Nuclei (%) [2]: 6% | Population Tubulin-Different-Phenotype (%) [2]: 14% | Total Cell Count [2]: 79 | Population Apoptotic (%) [3]: 52% | Population Fragmented Nuclei (%) [3]: 20% | Population Healthy Nuclei (%) [3]: 47% | Population Hoechst High Intensity Objects (%) [3]: 4% | Population Membrane Permeable-Phenotype (%) [3]: 24% | Population Mitochondria Different-Phenotype (%) [3]: 73% | Population Mitotic Cells (%) [3]: 47% | Population Normal (%) [3]: 95% | Population Pyknosed Nuclei (%) [3]: 32% | Population Tubulin-Different-Phenotype (%) [3]: 100% | Total Cell Count [3]: 190 | Population Apoptotic (%) [4]: 31% | Population Fragmented Nuclei (%) [4]: 19% | Population Healthy Nuclei (%) [4]: 45% | Population Hoechst High Intensity Objects (%) [4]: 16% | Population Membrane Permeable-Phenotype (%) [4]: 23% | Population Mitochondria Different-Phenotype (%) [4]: 90% | Population Mitotic Cells (%) [4]: 68% | Population Normal (%) [4]: 83% | Population Pyknosed Nuclei (%) [4]: 34% | Population Tubulin-Different-Phenotype (%) [4]: 95% | Total Cell Count [4]: 70 | Population Apoptotic (%) [5]: 25% | Population Fragmented Nuclei (%) [5]: 14% | Population Healthy Nuclei (%) [5]: 74% | Population Hoechst High Intensity Objects (%) [5]: 7% | Population Membrane Permeable-Phenotype (%) [5]: 4% | Population Mitochondria Different-Phenotype (%) [5]: 7% | Population Mitotic Cells (%) [5]: 75% | Population Normal (%) [5]: 92% | Population Pyknosed Nuclei (%) [5]: 10% | Population Tubulin-Different-Phenotype (%) [5]: 7% | Total Cell Count [5]: 118 | Population Apoptotic (%) [6]: 60% | Population Fragmented Nuclei (%) [6]: 11% | Population Healthy Nuclei (%) [6]: 82% | Population Hoechst High Intensity Objects (%) [6]: 6% | Population Membrane Permeable-Phenotype (%) [6]: 9% | Population Mitochondria Different-Phenotype (%) [6]: 9% | Population Mitotic Cells (%) [6]: 40% | Population Normal (%) [6]: 93% | Population Pyknosed Nuclei (%) [6]: 6% | Population Tubulin-Different-Phenotype (%) [6]: 15% | Total Cell Count [6]: 86 | Population Apoptotic (%) [7]: 60% | Population Fragmented Nuclei (%) [7]: 16% | Population Healthy Nuclei (%) [7]: 27% | Population Hoechst High Intensity Objects (%) [7]: 7% | Population Membrane Permeable-Phenotype (%) [7]: 22% | Population Mitochondria Different-Phenotype (%) [7]: 93% | Population Mitotic Cells (%) [7]: 40% | Population Normal (%) [7]: 92% | Population Pyknosed Nuclei (%) [7]: 55% | Population Tubulin-Different-Phenotype (%) [7]: 97% | Total Cell Count [7]: 242 | Population Apoptotic (%) [8]: 66% | Population Fragmented Nuclei (%) [8]: 14% | Population Healthy Nuclei (%) [8]: 21% | Population Hoechst High Intensity Objects (%) [8]: 6% | Population Membrane Permeable-Phenotype (%) [8]: 50% | Population Mitochondria Different-Phenotype (%) [8]: 70% | Population Mitotic Cells (%) [8]: 33% | Population Normal (%) [8]: 94% | Population Pyknosed Nuclei (%) [8]: 63% | Population Tubulin-Different-Phenotype (%) [8]: 70% | Total Cell Count [8]: 86 | Population Apoptotic (%) [9]: 43% | Population Fragmented Nuclei (%) [9]: 7% | Population Hoechst High Intensity Objects (%) [9]: 5% | Population Membrane Permeable-Phenotype (%) [9]: 3% | Population Mitochondria Different-Phenotype (%) [9]: 8% | Population Mitotic Cells (%) [9]: 56% | Population Normal (%) [9]: 94% | Population Pyknosed Nuclei (%) [9]: 18% | Population Tubulin-Different-Phenotype (%) [9]: 9% | Total Cell Count [9]: 127 | Population Apoptotic (%) [10]: 18% | Population Fragmented Nuclei (%) [10]: 16% | Population Healthy Nuclei (%) [10]: 73% | Population Hoechst High Intensity Objects (%) [10]: 4% | Population Membrane Permeable-Phenotype (%) [10]: 12% | Population Mitochondria Different-Phenotype (%) [10]: 12% | Population Mitotic Cells (%) [10]: 81% | Population Normal (%) [10]: 95% | Population Pyknosed Nuclei (%) [10]: 9% | Population Tubulin-Different-Phenotype (%) [10]: 18% | Total Cell Count [10]: 103 | Population Apoptotic (%) [11]: 81% | Population Fragmented Nuclei (%) [11]: 30% | Population Healthy Nuclei (%) [11]: 5% | Population Hoechst High Intensity Objects (%) [11]: 13% | Population Membrane Permeable-Phenotype (%) [11]: 55% | Population Mitochondria Different-Phenotype (%) [11]: 88% | Population Mitotic Cells (%) [11]: 19% | Population Normal (%) [11]: 86% | Population Pyknosed Nuclei (%) [11]: 63% | Population Tubulin-Different-Phenotype (%) [11]: 77% | Total Cell Count [11]: 305 | Population Apoptotic (%) [12]: 80% | Population Fragmented Nuclei (%) [12]: 22% | Population Healthy Nuclei (%) [12]: 25% | Population Hoechst High Intensity Objects (%) [12]: 12% | Population Membrane Permeable-Phenotype (%) [12]: 50% | Population Mitochondria Different-Phenotype (%) [12]: 83% | Population Mitotic Cells (%) [12]: 20% | Population Normal (%) [12]: 87% | Population Pyknosed Nuclei (%) [12]: 52% | Population Tubulin-Different-Phenotype (%) [12]: 58% | Total Cell Count [12]: 116

CNCc1ccccc1-c1csc([C@@H](C)Nc2nc(C)nc3cc(OC)c(OC)cc23)c1 [BAY-293]
Population Apoptotic (%) [3]: 63% and 46% | Population Healthy Nuclei (%) [3]: 36% and 80% | Population Hoechst High Intensity Objects (%) [3]: 5% and 4% | Population Membrane Permeable-Phenotype (%) [3]: 73% and 54% | Population Mitochondria Different-Phenotype (%) [3]: 88% and 36% | Population Mitotic Cells (%) [3]: 36% and 53% | Population Normal (%) [3]: 94% and 95% | Population Tubulin-Different-Phenotype (%) [3]: 100% and 98% | Population Apoptotic (%) [4]: 54% and 52% | Population Fragmented Nuclei (%) [4]: 9% and 17% | Population Healthy Nuclei (%) [4]: 72% and 52% | Population Hoechst High Intensity Objects (%) [4]: 14% and 16% | Population Membrane Permeable-Phenotype (%) [4]: 46% and 75% | Population Mitochondria Different-Phenotype (%) [4]: 56% and 97% | Population Mitotic Cells (%) [4]: 45% and 47% | Population Normal (%) [4]: 85% and 83% | Population Pyknosed Nuclei (%) [4]: 17% and 30% | Population Tubulin-Different-Phenotype (%) [4]: 97% | Population Apoptotic (%) [7]: 91% | Population Fragmented Nuclei (%) [7]: 19% and 7% | Population Hoechst High Intensity Objects (%) [7]: 19% and 7% | Population Membrane Permeable-Phenotype (%) [7]: 100% and 52% | Population Mitochondria Different-Phenotype (%) [7]: 100% and 64% | Population Mitotic Cells (%) [7]: 8% | Population Normal (%) [7]: 80% and 92% | Population Pyknosed Nuclei (%) [7]: 66% and 27% | Population Tubulin-Different-Phenotype (%) [7]: 100% and 97% | Population Apoptotic (%) [8]: 84% and 45% | Population Fragmented Nuclei (%) [8]: 25% and 10% | Population Healthy Nuclei (%) [8]: 30% and 60% | Population Hoechst High Intensity Objects (%) [8]: 10% and 8% | Population Membrane Permeable-Phenotype (%) [8]: 91% and 43% | Population Mitochondria Different-Phenotype (%) [8]: 95% and 72% | Population Normal (%) [8]: 89% and 91% | Population Pyknosed Nuclei (%) [8]: 44% and 28% | Population Tubulin-Different-Phenotype (%) [8]: 95% and 96%
